Assay outcomes from PubChem.
OXTR agonist: human OXTR agonists, primary screen, fluorescence, CHO-OTR cells, Fluo-8 calcium; Oxytocin receptor (Homo sapiens), P30559; AID 2435, 2010; 320,000 tested, 0.32% active; activation, % at 3 µM; Fluo-8 calcium fluorescence; normalized: DMSO 0%, oxytocin 100%;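 active = activation above the mean of all tested compounds plus 3 SD, cutoff set per screening run, cut at about 20% in these data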;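 note: peak over basal fluorescence ratio from a 100 s FLIPR kinetic read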
Target sequence (P30559 whole entry, looked up): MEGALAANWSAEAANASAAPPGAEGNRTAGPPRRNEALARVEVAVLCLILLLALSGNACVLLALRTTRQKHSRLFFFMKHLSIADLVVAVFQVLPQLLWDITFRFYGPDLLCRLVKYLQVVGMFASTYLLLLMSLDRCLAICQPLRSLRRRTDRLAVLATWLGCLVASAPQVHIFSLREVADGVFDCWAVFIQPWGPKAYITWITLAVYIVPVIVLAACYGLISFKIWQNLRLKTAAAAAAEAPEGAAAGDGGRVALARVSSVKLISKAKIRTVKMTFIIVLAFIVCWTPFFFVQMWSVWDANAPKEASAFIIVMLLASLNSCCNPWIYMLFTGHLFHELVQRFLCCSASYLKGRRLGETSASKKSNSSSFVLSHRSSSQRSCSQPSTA
TAAR1 antag: human TAAR1 antagonists, primary screen, Fluo-8 calcium fluorescence, CHO RD-HGA16 cells. 360,000 tested, 1.5% active. inhibition, % at 3 µM. AID 624466, 2012. Trace amine-associated receptor 1 (Homo sapiens), Q96RJ0. antagonist;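 active = inhibition above a per-plate cutoff, the mean inhibition of test compounds on that plate plus 3 SD, cut at about 49% in these data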
Target sequence (Q96RJ0 whole entry, looked up): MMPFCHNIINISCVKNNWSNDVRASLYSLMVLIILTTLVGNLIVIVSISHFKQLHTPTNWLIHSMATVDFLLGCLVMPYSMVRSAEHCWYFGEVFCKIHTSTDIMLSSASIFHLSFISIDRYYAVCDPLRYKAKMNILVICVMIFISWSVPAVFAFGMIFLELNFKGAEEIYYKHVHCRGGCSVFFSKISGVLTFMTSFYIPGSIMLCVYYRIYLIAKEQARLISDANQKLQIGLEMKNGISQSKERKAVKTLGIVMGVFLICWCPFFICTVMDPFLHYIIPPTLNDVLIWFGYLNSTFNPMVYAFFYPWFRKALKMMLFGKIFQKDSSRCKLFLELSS
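Assay system: CHO-derived RD-HGA16 cells stably expressing human TAAR1 plus Gα16. Timing: 140 s kinetic read after compound, 140 s after agonist. Technique: kinetic Fluo-8 calcium fluorescence measurement. Measure: % inhibition of agonist calcium response.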
V1R ag counter: agonists of human V1a receptor, primary screen, counter-screen for OXTR agonist project, fluorescence, CHO-V1R cells; Vasopressin V1a receptor (Homo sapiens), P37288; Fluo-8 calcium fluorescence, agonist mode; 0% DMSO, 100% 3 nM vasopressin; activation, % at 3 µM; 320,000 tested, 0.25% active; AID 2797, 2010;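 active = activation above the mean activation of all tested compounds plus 3 SD, per screening run, cut at about 20% in these data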;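 note: signal is peak over basal fluorescence ratio across a 100 second FLIPR read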
TAAR1 agonist: human TAAR1 agonists, primary screen, Fluo-8 calcium fluorescence, CHO RD-HGA16 cells. vehicle wells 0%, saturating PEA agonist 100%. AID 624467, 2012. 360,000 tested, 0.99% active. activation, % at 3 µM. Trace amine-associated receptor 1 (Homo sapiens), Q96RJ0;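 active = activation above the mean activation of all test compounds in the run plus 3 SD, cut at about 38% in these data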
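Test system: RD-HGA16 (CHO) cells co-expressing Gα16 and hTAAR1 / Benchmarks: DMSO vehicle as 0%, PEA at EC100 as 100% / Repeats: no replicates (n 1) / Measure: % activation from peak over basal fluorescence ratio, DMSO-to-PEA scaled / Timing: 17-24 h plating, Fluo-8 75 min 37 °C, 30 min RT / Technique: kinetic Fluo-8 calcium fluorescence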
OXTR potentiator: human OXTR potentiators, primary screen, fluorescence, CHO-OTR cells, Fluo-8 calcium; Oxytocin receptor (Homo sapiens), P30559; Fluo-8 calcium fluorescence, potentiator mode; 0% = oxytocin EC15, 100% = EC100; activation, % at 3 µM; 320,000 tested, 0.061% active;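 active = activation above that plate's cutoff, the mean activation of tested compounds plus 3 SD, cut at about 6.6% in these data, passing the limit was not always enough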
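Material: CHO-OTR cells, human receptor; compound dosing: single dose, 3.0 µM nominal final compound concentration; schedule: 6 min compound pre-incubation at room temperature, 100 s kinetic read; measured by: kinetic Fluo-8 calcium fluorescence; read-out basis: % activation vs EC15 and EC100 oxytocin; controls: EC15 oxytocin alone as 0%, 75 nM oxytocin as 100%; replicates: singlicate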
TAAR1 nonsel count: nonselective antagonists in TAAR1 counter-screen cells, counter-screen for hTAAR1 antagonist project, cell-based, fluorescence, calcium; 2,400 tested, 77% active; inhibition, % at 3 µM; shares compounds with TAAR1 antag; counterscreen cell line, antagonist mode; in the data active = inhibition above about 22%;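 note: CHO-Ga16 host cells stimulated with ATP at an EC80 level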
TAAR1 ant conf: human TAAR1 antagonists, retest of hits, confirmation, cell-based, fluorescence. shares compounds with TAAR1 antag. TAAR1-expressing cells, fluorescence antagonist read-out. inhibition, % at 3 µM. 2,400 tested, 40% active. AID 651785, 2012; in the data active = inhibition above about 49%;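 note: CHO-Ga16 host cells challenged with agonist PEA near its EC80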
Ga16 ag counter: calcium activation in Ga16-expressing cells, counter-screen for TAAR1 antagonist project, cell-based, fluorescence; 2,400 tested, 18% active; agonist counterscreen; activation, % at 3 µM; AID 651953, 2012; shares compounds with TAAR1 antag; in the data active = activation above about 12%
TAAR1 ag counter: TAAR1 activation by candidate antagonists – cell-based, fluorescence, counter-screen for TAAR1 antagonist project | shares compounds with TAAR1 antag | 2,400 tested, 2% active | hTAAR1 cell line, agonist mode | AID 651955, 2012 | activation, % at 3 µM; in the data active = activation above about 37%;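 note: CHO cells stably expressing TAAR1 with calcium dye readout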
A number is an active result. Only some compounds are listed: those with a hit (about 2.3% of all), similar ones and a draw of the others.

Screening O=C(Nc1ccccc1)Nc1ccc(Nc2ccccc2)cc1 returned OXTR agonist inactive, TAAR1 antag inactive, V1R ag counter inactive, TAAR1 agonist inactive and OXTR potentiator inactive.
`Cc1ccc(C)c(S(=O)(=O)Nc2ccc(C(=O)N3CCC3)cc2)c1` gave OXTR agonist inactive, TAAR1 antag inactive, V1R ag counter inactive, TAAR1 agonist inactive and OXTR potentiator inactive.
Screening COc1cc(/C=C(/C#N)c2ccccc2)ccc1Oc1ccc([N+](=O)[O-])cn1 returned OXTR agonist inactive, TAAR1 antag inactive, V1R ag counter inactive, TAAR1 agonist inactive and OXTR potentiator inactive.
For COc1cccc(/C=N/Nc2nnc3c(n2)[nH]c2ccccc23)c1OC the results were OXTR agonist inactive, TAAR1 antag 61, V1R ag counter inactive, TAAR1 agonist inactive, OXTR potentiator inactive, TAAR1 nonsel count inactive, TAAR1 ant conf inactive, Ga16 ag counter inactive and TAAR1 ag counter inactive.
Screening Cc1ccccc1OCC(=O)Nc1ccccc1C(=O)NC1CC1 returned OXTR agonist inactive, TAAR1 antag 57, V1R ag counter inactive, TAAR1 agonist inactive, OXTR potentiator inactive, TAAR1 nonsel count 24, TAAR1 ant conf inactive, Ga16 ag counter inactive and TAAR1 ag counter inactive.
CCc1cc2c(COC(=O)c3cccc(NS(C)(=O)=O)c3)cc(=O)oc2cc1O was read as OXTR agonist inactive, TAAR1 antag 64.7, V1R ag counter inactive, TAAR1 agonist inactive, OXTR potentiator inactive, TAAR1 nonsel count 33.0, TAAR1 ant conf inactive, Ga16 ag counter inactive and TAAR1 ag counter inactive.
`O=C(Cc1c[nH]c2ccccc12)Nc1ccc(Nc2cccnc2)c(-c2ccc(-c3ccccc3)cc2F)c1` gave TAAR1 antag 58, TAAR1 agonist inactive, TAAR1 nonsel count 33, TAAR1 ant conf inactive, Ga16 ag counter inactive and TAAR1 ag counter inactive.
Screening O=C(Nc1ccc(-c2nnc(-c3ccco3)o2)cc1)C(c1ccccc1)c1ccccc1 returned OXTR agonist inactive, TAAR1 antag 74, V1R ag counter inactive, TAAR1 agonist inactive, OXTR potentiator inactive, TAAR1 nonsel count 32, TAAR1 ant conf inactive, Ga16 ag counter inactive and TAAR1 ag counter inactive.
`COc1ccccc1CN(C)C(=O)c1cc(-c2cccs2)nc2ccccc12` gave OXTR agonist inactive, TAAR1 antag 70, V1R ag counter inactive, TAAR1 agonist inactive, OXTR potentiator inactive, TAAR1 nonsel count 37, TAAR1 ant conf 56, Ga16 ag counter inactive and TAAR1 ag counter inactive.
c1ccc(CCc2ccccc2-c2nc(-c3ccccn3)no2)cc1 was read as OXTR agonist inactive, TAAR1 antag 51, V1R ag counter inactive, TAAR1 agonist inactive, OXTR potentiator inactive, TAAR1 nonsel count inactive, TAAR1 ant conf inactive, Ga16 ag counter inactive and TAAR1 ag counter inactive.
`Nc1ccn([C@@H]2O[C@H](C(=O)N[C@H](Cc3ccccc3)C(=O)N3CCN(CCO)CC3)[C@@H](O)[C@H]2O)c(=O)n1` gave TAAR1 antag inactive and TAAR1 agonist inactive.
`CN(C(=O)c1cccc(Nc2ccc(-c3ccc4c(c3)OCCO4)nn2)c1)C1CCCCC1` gave OXTR agonist inactive, TAAR1 antag 53.9, V1R ag counter inactive, TAAR1 agonist inactive, OXTR potentiator inactive, TAAR1 nonsel count inactive, TAAR1 ant conf inactive, Ga16 ag counter inactive and TAAR1 ag counter inactive.
`COc1ccc(-c2cc(NC(C)=O)c3ncc(-c4ccc(OC)c(OC)c4)n3c2)c(OC)c1` gave TAAR1 antag inactive and TAAR1 agonist inactive.
Screening CC(C)[C@@H](C)/C=C/[C@@H](C)[C@H]1CC[C@@H]2[C@]1(C)CCC1[C@]23C=C[C@]2(C[C@@H](O)CC[C@]12C)N(C(=O)Cc1ccccc1)O3 (stereo partly drawn) returned TAAR1 antag inactive and TAAR1 agonist inactive.
Screening CCCCN(C)C(=O)C(Cc1ccccc1)NS(=O)(=O)c1ccc2c(c1)c(=O)n(C)c(=O)n2C (stereo not drawn) returned OXTR agonist inactive, TAAR1 antag 67, V1R ag counter inactive, TAAR1 agonist inactive, OXTR potentiator inactive, TAAR1 nonsel count 31, TAAR1 ant conf inactive, Ga16 ag counter inactive and TAAR1 ag counter inactive.
O=C(CCc1c[nH]c2ccccc12)Nc1ccc(Nc2cccnc2)c(Br)c1 was read as TAAR1 antag 71, TAAR1 agonist inactive, TAAR1 nonsel count 31, TAAR1 ant conf inactive, Ga16 ag counter inactive and TAAR1 ag counter inactive.
CC(=O)C[C@@H](O)CC(=O)[C@@H]1OC(=O)CCCCCCCc2ccccc21 was read as OXTR agonist inactive, TAAR1 antag inactive, V1R ag counter inactive, TAAR1 agonist inactive and OXTR potentiator inactive.
`COc1cccc(C2C(C(=O)Nc3ccccc3)=C(C)N=c3s/c(=C/c4ccc(OCC(=O)O)cc4)c(=O)n32)c1` (stereo not drawn) gave OXTR agonist inactive, TAAR1 antag inactive, V1R ag counter inactive, TAAR1 agonist inactive and OXTR potentiator inactive.
`OC(c1ccc(Cl)c(F)c1)c1ncc(-c2ccc(F)cc2)[nH]1` (stereo not drawn) gave TAAR1 antag inactive and TAAR1 agonist inactive.
For COc1ccc(C(c2nnnn2C2CCCC2)N2CCN(C(=O)c3ccco3)CC2)cc1OC (stereo not drawn) the results were OXTR agonist inactive, TAAR1 antag inactive, V1R ag counter inactive, TAAR1 agonist inactive and OXTR potentiator inactive.
`CCN(CC)S(=O)(=O)c1ccc(/C(O)=C(\C#N)c2nc3ccccc3n2C)cc1` gave OXTR agonist inactive, TAAR1 antag 63.4, V1R ag counter inactive, TAAR1 agonist inactive, OXTR potentiator inactive, TAAR1 nonsel count 35.1, TAAR1 ant conf 48.8, Ga16 ag counter 12.6 and TAAR1 ag counter inactive.
Cc1ccc2nc(-c3cccc(-c4cccc(Cl)c4)c3)c(NCc3ccccc3)n2c1 was read as OXTR agonist inactive, TAAR1 antag 72.5, V1R ag counter inactive, TAAR1 agonist inactive, OXTR potentiator inactive, TAAR1 nonsel count 32.3, TAAR1 ant conf inactive, Ga16 ag counter inactive and TAAR1 ag counter inactive.
CCc1c(-c2ccc(F)cc2)ncn1CCc1ccccc1OC was read as TAAR1 antag inactive and TAAR1 agonist inactive.
`COc1ccc(N(CC(=O)NCCSC2CCCCC2)S(=O)(=O)c2ccccc2)c(OC)c1` gave OXTR agonist inactive, TAAR1 antag inactive, V1R ag counter inactive, TAAR1 agonist inactive and OXTR potentiator inactive.
